Source: ChEMBL document CHEMBL3227955, “Studies on the mechanism of antiviral action of 1-(beta-D-ribofuranosyl)-1,2,4-triazole-3-carboxamide (ribavirin)” (J Med Chem, 1979)
pIC50: −log10 of the molar value. The source made the active and inactive calls. No cut-off for these calls is given here.

Species: Rattus norvegicus
Experiment: Activity at rat liver nucleoside kinase assessed as phosphorylation using [gamma-32P]-ATP after 10 to 20 mins
How it was run: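 Rat liver nucleoside kinase was the 55–90% (NH4)2SO4 fraction of the 144000g supernatant, dialyzed. The medium was 50 mM Tris-HCl pH 8.0, 5 μM MgCl2 (so in the source), 25 mM KCl, 1 mM [γ-32P]ATP, and pyruvate kinase with 2 mM phosphoenolpyruvate. Incubation was 10 or 20 min at 37 °C, stopped by 1 min at 100 °C. Liberated Pi was precipitated with added 0.1 mM K2HPO4.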

Q: Which Activity does the source give for CO[C@H]1[C@@H](O)[C@H](n2cnc(C(N)=O)n2)O[C@@H]1CO here?
A: Its Activity is “inactive”.

Q: For NC(=O)c1ncn([C@@H]2O[C@H](CO)[C@@H](O)[C@H]2O)n1, which Activity is on record?
A: Its Activity is “Active”.

Q: Which Activity does the source give for OC[C@H]1O[C@@H](n2cncn2)[C@H](O)[C@@H]1O here?
A: Its Activity is “inactive”.

Q: Which Activity does the source give for Nc1ncnc2c1ncn2[C@@H]1O[C@H](CO)[C@@H](O)[C@H]1O here?
A: The Activity was “Active”.

Q: Which Activity does the source give for CO[C@@H]1[C@H](O)[C@@H](CO)O[C@H]1n1cnc(C(N)=O)n1 here?
A: The Activity was “inactive”.

Q: For O=C(O)c1ncn([C@@H]2O[C@H](CO)[C@@H](O)[C@H]2O)n1, which Activity is on record?
A: The Activity was “inactive”.

Target: not listed separately
Experiment: Inhibition of rat spleen IMP dehydrogenase using NAD and IMP up to 1 hr
Format: tissue-based
How it was run: (§1)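 Rat spleen IMP dehydrogenase was the 30–40% (NH4)2SO4 fraction, dialyzed, at 0.66 mg protein/mL. Buffer was 0.1 M phosphate pH 7.7 with 1 mM EDTA, 0.5 mM 2-mercaptoethanol and 0.2 mM each NAD and IMP, started with IMP. A340 change against a no-IMP blank was followed at 37 °C for up to 1 h. Activity was expressed relative to the no-inhibitor rate.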

Q: With O=C(O)c1ncn([C@@H]2O[C@H](COP(=O)(O)O)[C@@H](O)[C@H]2O)n1 as the compound, how does the pIC50 read?
A: The pIC50 was 4.15.

Q: With NC(=O)c1ncn([C@@H]2O[C@H](COP(=O)(O)O)[C@@H](O)[C@H]2O)n1 [RIBAVIRIN MONOPHOSPHATE] as the compound, how does the pIC50 read?
A: The pIC50 was 5.70.

Species: Rattus norvegicus
Experiment: Inhibition of rat spleen IMP dehydrogenase using NAD and IMP at 200 uM up to 1 hr
Format: tissue-based
How it was run: as §1

Q: Which inhibition does the source give for O=P(O)(O)OC[C@H]1O[C@@H](n2cncn2)[C@H](O)[C@@H]1O here?
A: Its inhibition is “inactive”.

Q: With CO[C@@H]1[C@H](O)[C@@H](COP(=O)(O)O)O[C@H]1n1cnc(C(N)=O)n1 as the compound, how does the inhibition read?
A: The inhibition was “inactive”.

Q: Which inhibition does the source give for CO[C@H]1[C@@H](O)[C@H](n2cnc(C(N)=O)n2)O[C@@H]1COP(=O)(O)O here?
A: Its inhibition is “inactive”.
